Measured values: PMC4887403 (Bioorganic & medicinal chemistry letters, 2016)

Legend:
[1] = tested on: asexual parasites of the chloroquine-sensitive 3D7 strain of P. falciparum; test: asexual blood stage assay; format: cell-based; conditions: Plasmodium falciparum, 3D7, read-out: asexual activity (IC50, text)
Procedure, shortened: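 Asexual blood-stage parasites of chloroquine-sensitive P. falciparum 3D7 are tested with test compound in an 11-point dose-response, in duplicate. Each run includes a positive control and a DMSO negative control.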

HepG2 cells = test: HepG2 cell viability; format: cell-based; conditions: highest concentration tested 46 µM
Procedure, shortened: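 HepG2 cells are incubated with test compound to measure general cytotoxicity as cell viability. The assay uses an 11-point dose-response in duplicate, with a positive control and a DMSO negative control.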

malaria transmission = conditions: mouse model; cited from earlier work

Structure (SMILES)	IC50 [1] [nM]	other results
Cn1c(=O)n(-c2cccc(C(F)(F)F)c2)c2c3cc(-c4cccc(N)c4)ccc3ncc21 [Compound 37]	< 100	–
Cn1c(=O)n(-c2cccc(C(F)(F)F)c2)c2c3cc(-c4ccc(N)cc4)ccc3ncc21 [Compound 35]	< 100	–
Cn1c(=O)n(-c2ccc(C#N)cc2)c2c3cc(-c4ccc(N)nc4)ccc3ncc21 [Compound 60]	–	HepG2 cytotoxicity (HepG2 cells): no measurable HepG2 cytotoxicity
Nc1ccc(-c2ccc3ncc4ccc(=O)n(-c5cccc(C(F)(F)F)c5)c4c3c2)cn1 [Torin 2]	–	efficacy for blocking malaria transmission (malaria transmission): efficacy for blocking malaria transmission in a mouse model
